The values that follow come from ChEMBL document CHEMBL5678801, “A benzothiophene inhibitor of mitogen-activated protein kinase-activated protein kinase 2 inhibits tumor necrosis factor alpha production and has oral anti-inflammatory efficacy in acute and chronic models of inflammation” (J Pharmacol Exp Ther, 2010).

Data set [1] has as its target Serine/threonine-protein kinase pim-1 (Homo sapiens, UniProt P11309). The experiment in a line: Inhibition of Pim1 (unknown origin). The procedure, abridged: (§1)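 Kinase panel: 200 kinases were first screened at 1 μM inhibitor for percent inhibition. Those above 50% inhibition were then titrated for IC50. MgATP was fixed at the Km(app) determined for each enzyme.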

The nature of data set [2]: Inhibition of MK2 activity in LPS induced human U937 cells preincubated with compound for 1 hr followed by LPS induction and measured after 30 mins by Western blot analysis. The format is functional, cell-based. Conditions: u-937. The gist of the method:
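U937 cells were pretreated with compound for 1 h, then stimulated with LPS 100 ng/ml for 30 min at 37°C. Lysates were run on SDS-PAGE and Western blotted for p-Ser78-HSP27 and total HSP27, detected with fluorescent secondary antibodies and LiCor scanning. The phospho/total ratio was expressed against the LPS-only control. Single experiment repeated three times. 4-parameter fit.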

Data set [3] can be described thus: Inhibition of MK2 activity in LPS induced human Whole blood cell preincubated with compound for 1 hr followed by LPS induction and measured after 30 mins by Dissociation enhanced lanthanide fluoro-immuno assay. The format is functional, cell-based. The gist of the method: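 Whole blood was stimulated with LPS 100 ng/ml for 30 min. Phospho-Ser82 HSP27 and total HSP27 in lysates were read by DELFIA immunoassay.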

Data set [4] deals with MAP kinase-activated protein kinase 3 (Homo sapiens, UniProt Q16644). In words: Inhibition of recombinant MK3 (unknown origin) expressed in Escherichia coli using KKKALSRQLSVAA as substrate incubated for 1 hr followed by substrate addition in presence of ATP. The procedure, abridged: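 Recombinant kinase first activated with activated p38α (1:50 molar ratio) and 250 μM ATP for 1 hr at 30°C. Activity measured by 33P-labelled product peptide, separated by ion exchange. MgATP fixed at the Km(app) determined for each enzyme. IC50 values from duplicate experiments.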
Chain of MAP kinase-activated protein kinase 3 (Q16644 whole entry): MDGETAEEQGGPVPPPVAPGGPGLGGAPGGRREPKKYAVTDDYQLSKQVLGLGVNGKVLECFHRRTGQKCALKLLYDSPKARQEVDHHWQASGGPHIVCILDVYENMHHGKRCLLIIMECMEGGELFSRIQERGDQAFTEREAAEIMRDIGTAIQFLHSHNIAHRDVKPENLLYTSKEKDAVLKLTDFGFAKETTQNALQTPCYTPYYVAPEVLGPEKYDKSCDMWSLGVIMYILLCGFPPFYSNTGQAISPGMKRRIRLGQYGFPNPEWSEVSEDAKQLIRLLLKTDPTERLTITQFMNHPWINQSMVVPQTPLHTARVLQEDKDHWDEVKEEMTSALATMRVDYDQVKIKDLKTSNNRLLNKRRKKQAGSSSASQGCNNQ

Data set [5] deals with MAP kinase-interacting serine/threonine-protein kinase 2 (Homo sapiens, UniProt Q9HBH9). In words: Inhibition of recombinant MNK2 (unknown origin) using KKKALSRQLSVAA as substrate incubated for 1 hr followed by substrate addition in presence of ATP. The gist of the method:
(§2)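 Recombinant MAPKAP kinase was first activated with activated p38α (1:50 molar ratio) and 250 μM ATP for 1 hr at 30°C. Activity was then assayed at Km(app) MgATP by ion-exchange separation of 33P-labeled product peptide. IC50 was taken from duplicate experiments.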

Data set [6] can be described thus: Inhibition of IL-8 production in LPS induced human PBMC cells preincubated with compound for 1 hr followed by LPS induction and measured after 16 hrs by MSD analysis. The format is functional, cell-based. The gist of the method:
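Human PBMCs were pretreated with compound for 1 h (<1% DMSO final), then stimulated with LPS 100 ng/ml at 37°C. Cytokines in culture media were read by MSD 4-plex: TNFα at 4 h; IL-1β, IL-6 and IL-8 at 16 h. Data are means ±S.E.M. of two independent experiments in duplicate, three donors. IC50 by 4-parameter nonlinear regression.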

Data set [7] can be described thus: Half life in Sprague-Dawley rat measured upto 24 hrs by […] analysis. Format: ADME. Conditions: in vivo. The gist of the method: (§3)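 Male Sprague-Dawley rats (275-300 g), carotid-catheterized and acclimated overnight. Dosing was i.v. at 1 mpk (n=2) in 70% saline/20% PEG-400/10% ethanol, or oral at 3 mpk (n=3) as a suspension in 0.5% HPMC/Tween. Plasma drug was measured by LC-MS/MS. Cmax and Tmax were read from individual profiles. t½ came from the terminal log-linear slope and AUC by the linear trapezoidal rule. CL = dose/AUC0-∞, Vdss = CL×MRT, F = dose-normalized AUC po/iv.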

The target in data set [8] is MAP kinase-interacting serine/threonine-protein kinase 1 (Homo sapiens, UniProt Q9BUB5). The experiment in a line: Inhibition of recombinant MNK1 (unknown origin) expressed in Escherichia coli using KKKALSRQLSVAA as substrate incubated for 1 hr followed by substrate addition in presence of ATP. The gist of the method:
as §2

Data set [9] addresses T1, MAP kinase-activated protein kinase 2 (Homo sapiens, UniProt P49137).
Target sequence in this assay (P49137 whole entry, looked up): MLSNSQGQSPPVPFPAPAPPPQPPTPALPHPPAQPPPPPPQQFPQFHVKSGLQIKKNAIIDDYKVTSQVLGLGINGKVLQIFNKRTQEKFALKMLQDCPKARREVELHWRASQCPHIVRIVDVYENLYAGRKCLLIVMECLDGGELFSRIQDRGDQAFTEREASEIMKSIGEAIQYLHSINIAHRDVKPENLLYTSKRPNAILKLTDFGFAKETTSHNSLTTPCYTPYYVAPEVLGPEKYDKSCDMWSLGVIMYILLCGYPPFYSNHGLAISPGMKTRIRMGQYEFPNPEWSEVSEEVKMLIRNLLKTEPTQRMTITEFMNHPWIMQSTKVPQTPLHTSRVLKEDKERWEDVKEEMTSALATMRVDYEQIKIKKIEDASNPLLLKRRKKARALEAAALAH
The nature of data set [10]: Inhibition of IL-6 production in LPS induced human Whole blood cell preincubated with compound for 1 hr followed by LPS induction and measured after 16 hrs. The format is functional, cell-based. The procedure, abridged:
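Human whole blood was stimulated ex vivo with LPS 100 ng/ml. Plasma cytokines were read by MSD 4-plex: TNFα at 4 h; IL-1β, IL-6 and IL-8 at 16 h. Data are means ±S.E.M. of two independent experiments in duplicate, three donors. IC50 by 4-parameter nonlinear regression.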

Data set [11] deals with T2, Serine/threonine-protein kinase BRSK2 (Homo sapiens, UniProt Q8IWQ3).
T2 sequence (Q8IWQ3 whole entry): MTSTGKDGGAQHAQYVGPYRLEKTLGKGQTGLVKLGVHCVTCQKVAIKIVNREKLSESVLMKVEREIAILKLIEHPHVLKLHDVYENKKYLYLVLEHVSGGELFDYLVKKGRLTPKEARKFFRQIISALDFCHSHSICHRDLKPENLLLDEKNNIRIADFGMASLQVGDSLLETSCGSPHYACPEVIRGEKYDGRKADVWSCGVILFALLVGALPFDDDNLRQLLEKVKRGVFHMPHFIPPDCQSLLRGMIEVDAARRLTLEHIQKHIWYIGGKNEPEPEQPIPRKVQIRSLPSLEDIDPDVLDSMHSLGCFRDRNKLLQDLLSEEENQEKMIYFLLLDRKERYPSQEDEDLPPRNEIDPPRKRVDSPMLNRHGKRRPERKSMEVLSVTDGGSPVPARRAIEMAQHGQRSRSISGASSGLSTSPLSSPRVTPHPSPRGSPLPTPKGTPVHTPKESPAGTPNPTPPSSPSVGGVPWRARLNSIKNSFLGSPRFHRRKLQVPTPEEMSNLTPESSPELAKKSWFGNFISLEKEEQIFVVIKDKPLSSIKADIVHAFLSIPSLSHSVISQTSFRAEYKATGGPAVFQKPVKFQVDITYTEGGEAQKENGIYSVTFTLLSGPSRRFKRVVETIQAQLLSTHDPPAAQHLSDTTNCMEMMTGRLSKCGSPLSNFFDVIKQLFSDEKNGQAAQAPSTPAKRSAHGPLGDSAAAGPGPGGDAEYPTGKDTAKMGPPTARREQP
The experiment in a line: Inhibition of BrSK2 (unknown origin). The gist of the method: as §1

Data set [12] can be described thus: Plasma protein binding in rat. The format is ADME, cell-free. The gist of the method:
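Binding to rat and human plasma was measured in vitro by ultracentrifugation.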

Data set [13] addresses T1, MAP kinase-activated protein kinase 2. In words: Binding affinity to recombinant N-terminal truncated MK2 (45 to 371 residues) (unknown origin) expressed in Escherichia coli assessed as dissociation constant measured after 15 mins by surface plasmon resonance spectroscopy analysis. The gist of the method: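 SPR on biotinylated MK2 captured on a streptavidin-coated CM5 chip, at 25°C. Running buffer was 10 mM HEPES, 150 mM NaCl, 0.005% P20, flowing at 60 μl/min. Compound at 1-100 nM was injected for 4 min, then dissociation was followed for 15 min. Real-time binding kinetics were recorded.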
Target sequence in this assay (P49137 whole entry): as the sequence (P49137 whole entry, looked up) above

A short description of data set [14]: Antiinflammatory activity in human PBMC cells assessed as inhibition of LPS induced TNF alpha production preincubated for 1 hr followed by LPS stimulation and measured after 16 hrs by MSD analysis. The format is functional, cell-based.
Data set [15] is described as follows: Tmax in Sprague-Dawley rat measured upto 24 hrs by […] analysis. The format is ADME. Conditions: in vivo. The gist of the method: as §3

As a reminder, the IC50 is the concentration that gives 50% inhibition. The half-life is how long it takes for the measured level to halve. A word on the Kd: it is the free concentration of one partner at which half of the binding sites on the other are occupied at equilibrium, for simple one-to-one binding. By Tmax is commonly meant the time from dosing to the highest level.

Chain of MAP kinase-interacting serine/threonine-protein kinase 1 (Q9BUB5 whole entry): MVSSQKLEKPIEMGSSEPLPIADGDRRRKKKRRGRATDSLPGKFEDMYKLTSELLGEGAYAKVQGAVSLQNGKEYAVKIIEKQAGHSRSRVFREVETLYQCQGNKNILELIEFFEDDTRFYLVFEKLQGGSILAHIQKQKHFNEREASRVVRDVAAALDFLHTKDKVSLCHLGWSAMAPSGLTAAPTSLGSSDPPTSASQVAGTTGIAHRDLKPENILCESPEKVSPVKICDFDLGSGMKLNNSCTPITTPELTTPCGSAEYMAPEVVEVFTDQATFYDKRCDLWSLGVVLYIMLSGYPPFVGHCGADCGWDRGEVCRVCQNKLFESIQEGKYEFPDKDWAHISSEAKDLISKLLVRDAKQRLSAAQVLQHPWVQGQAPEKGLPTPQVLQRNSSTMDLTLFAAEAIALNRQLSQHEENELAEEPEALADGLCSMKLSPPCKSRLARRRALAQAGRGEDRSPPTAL
Chain of Serine/threonine-protein kinase pim-1 (P11309 whole entry): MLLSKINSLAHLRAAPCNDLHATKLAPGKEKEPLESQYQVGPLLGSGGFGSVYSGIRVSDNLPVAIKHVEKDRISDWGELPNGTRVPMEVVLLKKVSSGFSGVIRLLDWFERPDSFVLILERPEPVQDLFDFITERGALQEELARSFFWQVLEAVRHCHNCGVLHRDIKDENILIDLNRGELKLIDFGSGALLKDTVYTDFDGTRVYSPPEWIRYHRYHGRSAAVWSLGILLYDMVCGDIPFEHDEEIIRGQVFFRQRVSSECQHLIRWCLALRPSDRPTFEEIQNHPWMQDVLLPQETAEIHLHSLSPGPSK
Chain of MAP kinase-interacting serine/threonine-protein kinase 2 (Q9HBH9 whole entry): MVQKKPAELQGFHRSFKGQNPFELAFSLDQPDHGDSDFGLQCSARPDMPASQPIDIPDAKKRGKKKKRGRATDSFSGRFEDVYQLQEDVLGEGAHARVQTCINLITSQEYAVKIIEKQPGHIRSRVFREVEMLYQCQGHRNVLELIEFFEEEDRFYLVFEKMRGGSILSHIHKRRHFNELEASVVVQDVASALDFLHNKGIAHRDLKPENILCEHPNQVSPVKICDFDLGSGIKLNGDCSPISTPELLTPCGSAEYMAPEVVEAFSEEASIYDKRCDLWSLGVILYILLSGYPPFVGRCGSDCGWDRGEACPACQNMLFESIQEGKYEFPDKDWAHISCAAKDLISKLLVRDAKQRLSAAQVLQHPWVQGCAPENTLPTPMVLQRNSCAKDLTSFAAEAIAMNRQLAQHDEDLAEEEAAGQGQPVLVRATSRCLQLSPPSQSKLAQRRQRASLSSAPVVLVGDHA

Turning to `Cc1ccc(-c2ccc3c(ccc4sc5c(c43)NC[C@@H](C)NC5=O)n2)cn1`, the IC50 is 88 nM in data set [1]; 201 nM in data set [2]; 1600 nM in data set [3]; 53 nM in [4]; 148 nM in data set [5]; 2090 nM in [6]. For the same compound, the IC50 in data set [8] is 3000 nM; in data set [10] it was 10300 nM; in [11], 90 nM; in data set [14], 214 nM. Also, the half-life in [7] was 9.1 h. In addition, in data set [9], the fIC50 was found to be 126 nM. Further, the PPB in data set [12] turned out to be 92.1%. Moreover, the Kd in data set [13] was 5.9 nM. Also, in data set [15], the Tmax was found to be 0.17 h.
